ChEMBL document CHEMBL4689842, “EUbOPEN Chemogenomics Library wave 1” (2021)

Test system: U2OS
Test: Multiplex assay against U2OS
Type: toxicity, cell-based
Conditions: human
How it was run: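 Phenotypes for tubulin, mitochondrial mass and membrane permeability are expressed as per cents of healthy-nucleus cells. Cells were stained live at seeding with Hoechst33342, BioTracker Green Microtubule Cytoskeleton Dye, MitoTracker Red and Annexin V Alexa Fluor 680, then imaged after compound addition on a CQ1 microscope at 37°C and 5% CO2. Machine-learning gating in CellPathfinder separated Hoechst high-intensity objects from normal cells, divided normal cells by nuclear state (healthy, pyknosed, fragmented) and divided pyknosed cells into mitotic or apoptotic.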

[1] = 12 h, 1 µM, compound concentration 1 uM, replicate 1
[2] = 12 h, 1 µM, compound concentration 1 uM, replicate 2
[3] = 12 h, 10 µM, compound concentration 10 uM, replicate 1
[4] = 12 h, 10 µM, compound concentration 10 uM, replicate 2
[5] = 24 h, 1 µM, compound concentration 1 uM, replicate 1
[6] = 24 h, 1 µM, compound concentration 1 uM, replicate 2
[7] = 24 h, 10 µM, compound concentration 10 uM, replicate 1
[8] = 24 h, 10 µM, compound concentration 10 uM, replicate 2
[9] = 48 h, 1 µM, compound concentration 1 uM, replicate 1
[10] = 48 h, 1 µM, compound concentration 1 uM, replicate 2
[11] = 48 h, 10 µM, compound concentration 10 uM, replicate 1
[12] = 48 h, 10 µM, compound concentration 10 uM, replicate 2

## CN1C2CCC1CC(OC(c1ccc(F)cc1)c1ccc(F)cc1)C2.Cl (stereo not given)
[1]
  Population Apoptotic (%): 45%
  Population Fragmented Nuclei (%): 8%
  Population Healthy Nuclei (%): 80%
  Population Hoechst High Intensity Objects (%): 4%
  Population Membrane Permeable-Phenotype (%): 2%
  Population Mitochondria Different-Phenotype (%): 11%
  Population Mitotic Cells (%): 54%
  Population Normal (%): 95%
  Population Pyknosed Nuclei (%): 10%
  Total Cell Count: 223
[2]
  Population Apoptotic (%): 100%
  Population Fragmented Nuclei (%): 5%
  Population Healthy Nuclei (%): 92%
  Population Hoechst High Intensity Objects (%): 2%
  Population Membrane Permeable-Phenotype (%): 3%
  Population Mitochondria Different-Phenotype (%): 4%
  Population Mitotic Cells (%): 0%
  Population Normal (%): 97%
  Population Pyknosed Nuclei (%): 1%
  Population Tubulin-Different-Phenotype (%): 8%
  Total Cell Count: 69
[3]
  Population Apoptotic (%): 56%
  Population Fragmented Nuclei (%): 15%
  Population Healthy Nuclei (%): 68%
  Population Hoechst High Intensity Objects (%): 4%
  Population Membrane Permeable-Phenotype (%): 4%
  Population Mitochondria Different-Phenotype (%): 81%
  Population Mitotic Cells (%): 43%
  Population Normal (%): 95%
  Population Pyknosed Nuclei (%): 15%
  Population Tubulin-Different-Phenotype (%): 54%
  Total Cell Count: 151
[4]
  Population Apoptotic (%): 80%
  Population Fragmented Nuclei (%): 8%
  Population Healthy Nuclei (%): 78%
  Population Hoechst High Intensity Objects (%): 6%
  Population Membrane Permeable-Phenotype (%): 10%
  Population Mitochondria Different-Phenotype (%): 89%
  Population Mitotic Cells (%): 20%
  Population Normal (%): 93%
  Population Pyknosed Nuclei (%): 13%
  Population Tubulin-Different-Phenotype (%): 49%
  Total Cell Count: 78
[5]
  Population Apoptotic (%): 50%
  Population Fragmented Nuclei (%): 7%
  Population Healthy Nuclei (%): 84%
  Population Hoechst High Intensity Objects (%): 3%
  Population Membrane Permeable-Phenotype (%): 1%
  Population Mitochondria Different-Phenotype (%): 6%
  Population Mitotic Cells (%): 50%
  Population Normal (%): 96%
  Population Pyknosed Nuclei (%): 7%
  Population Tubulin-Different-Phenotype (%): 3%
  Total Cell Count: 305
[6]
  Population Apoptotic (%): 20%
  Population Fragmented Nuclei (%): 3%
  Population Healthy Nuclei (%): 90%
  Population Hoechst High Intensity Objects (%): 2%
  Population Membrane Permeable-Phenotype (%): 4%
  Population Mitochondria Different-Phenotype (%): 4%
  Population Mitotic Cells (%): 80%
  Population Normal (%): 97%
  Population Pyknosed Nuclei (%): 6%
  Population Tubulin-Different-Phenotype (%): 8%
  Total Cell Count: 82
[7]
  Population Apoptotic (%): 62%
  Population Fragmented Nuclei (%): 15%
  Population Healthy Nuclei (%): 65%
  Population Hoechst High Intensity Objects (%): 7%
  Population Membrane Permeable-Phenotype (%): 0%
  Population Mitochondria Different-Phenotype (%): 71%
  Population Mitotic Cells (%): 37%
  Population Normal (%): 92%
  Population Tubulin-Different-Phenotype (%): 30%
  Total Cell Count: 196
[8]
  Population Apoptotic (%): 80%
  Population Fragmented Nuclei (%): 16%
  Population Healthy Nuclei (%): 64%
  Population Hoechst High Intensity Objects (%): 3%
  Population Membrane Permeable-Phenotype (%): 6%
  Population Mitochondria Different-Phenotype (%): 78%
  Population Mitotic Cells (%): 20%
  Population Normal (%): 96%
  Population Pyknosed Nuclei (%): 19%
  Population Tubulin-Different-Phenotype (%): 25%
  Total Cell Count: 107
[9]
  Population Apoptotic (%): 33%
  Population Fragmented Nuclei (%): 6%
  Population Healthy Nuclei (%): 87%
  Population Hoechst High Intensity Objects (%): 1%
  Population Membrane Permeable-Phenotype (%): 2%
  Population Mitochondria Different-Phenotype (%): 6%
  Population Mitotic Cells (%): 66%
  Population Normal (%): 98%
  Population Pyknosed Nuclei (%): 6%
  Population Tubulin-Different-Phenotype (%): 5%
  Total Cell Count: 477
[10]
  Population Apoptotic (%): 0%
  Population Fragmented Nuclei (%): 1%
  Population Healthy Nuclei (%): 97%
  Population Hoechst High Intensity Objects (%): 2%
  Population Membrane Permeable-Phenotype (%): 5%
  Population Mitochondria Different-Phenotype (%): 16%
  Population Mitotic Cells (%): 100%
  Population Normal (%): 97%
  Population Pyknosed Nuclei (%): 0%
  Population Tubulin-Different-Phenotype (%): 7%
  Total Cell Count: 119
[11]
  Population Apoptotic (%): 64%
  Population Fragmented Nuclei (%): 20%
  Population Healthy Nuclei (%): 63%
  Population Hoechst High Intensity Objects (%): 5%
  Population Membrane Permeable-Phenotype (%): 1%
  Population Mitochondria Different-Phenotype (%): 44%
  Population Mitotic Cells (%): 35%
  Population Normal (%): 94%
  Population Pyknosed Nuclei (%): 15%
  Population Tubulin-Different-Phenotype (%): 17%
  Total Cell Count: 249
[12]
  Population Apoptotic (%): 77%
  Population Fragmented Nuclei (%): 16%
  Population Healthy Nuclei (%): 75%
  Population Hoechst High Intensity Objects (%): 6%
  Population Membrane Permeable-Phenotype (%): 18%
  Population Mitochondria Different-Phenotype (%): 56%
  Population Mitotic Cells (%): 22%
  Population Normal (%): 93%
  Population Pyknosed Nuclei (%): 7%
  Population Tubulin-Different-Phenotype (%): 27%
  Total Cell Count: 127
